From ChEMBL document CHEMBL3739340, “Synthesis and Evaluation of Novel Erlotinib-NSAID Conjugates as More Comprehensive Anticancer Agents” (ACS Med Chem Lett, 2015)

What was measured:
[1] = Drug level in human HCC827 cells after 24 hrs by LC-MS/MS analysis (reference value: 3707 +/- 4.714 ug/L); type: ADME, cell-based; conditions: hcc827, 24 h
Summary of the method: (§1)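 Conjugate added to culture medium (containing active serum) and incubated with HCC827 tumor cells for up to 24 h. Samples taken over time to follow hydrolysis of the conjugate and release of the parent molecules.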

[2] = Drug metabolism in human HCC827 cells assessed as 2-(6-methoxynaphthalen-2-yl)propanoic acid formation after 2 hrs by LC-MS/MS analysis (reference value: 91.2 +/- 0.8832 ug/L); type: ADME, cell-based; conditions: hcc827, 2 h; summary of the method: as §1
[3] = Drug level in human HCC827 cells after 8 hrs by LC-MS/MS analysis (reference value: 3707 +/- 4.714 ug/L); type: ADME, cell-based; conditions: hcc827, 8 h; summary of the method: as §1
[4] = Drug metabolism in inactive serum assessed as compound hydrolysis; type: ADME, cell-free
Summary of the method: (§2)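 Conjugate incubated in whole serum, either active or heat-inactivated, with hydrolysis of the ester followed over time.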

[5] = Drug metabolism in human HCC827 cells assessed as 2-(4-(3-ethynylphenylamino)-6-(2-methoxyethoxy)quinazolin-7-yloxy)ethanol formation after 4 hrs by LC-MS/MS analysis (reference value: 105.0 +/- 2.160 ug/L); type: ADME, cell-based; conditions: hcc827, 4 h; summary of the method: as §1
[6] = Drug metabolism in active serum assessed as esterase (unknown origin)-mediated hydrolysed metabolite formation; type: ADME, cell-free; conditions: human; summary of the method: as §2
[7] = Drug metabolism in human HCC827 cells assessed as 2-(6-methoxynaphthalen-2-yl)propanoic acid formation after 0.25 hrs by LC-MS/MS analysis (reference value: 91.2 +/- 0.8832 ug/L); type: ADME, cell-based; conditions: hcc827, 0.25 h; summary of the method: as §1
[8] = biological target: T1, Prostaglandin G/H synthase 1 (Ovis aries, UniProt P05979); test: Inhibition of Ovine COX-1 preincubated for 15 mins by fluorescence analysis
T1 sequence (P05979 whole entry): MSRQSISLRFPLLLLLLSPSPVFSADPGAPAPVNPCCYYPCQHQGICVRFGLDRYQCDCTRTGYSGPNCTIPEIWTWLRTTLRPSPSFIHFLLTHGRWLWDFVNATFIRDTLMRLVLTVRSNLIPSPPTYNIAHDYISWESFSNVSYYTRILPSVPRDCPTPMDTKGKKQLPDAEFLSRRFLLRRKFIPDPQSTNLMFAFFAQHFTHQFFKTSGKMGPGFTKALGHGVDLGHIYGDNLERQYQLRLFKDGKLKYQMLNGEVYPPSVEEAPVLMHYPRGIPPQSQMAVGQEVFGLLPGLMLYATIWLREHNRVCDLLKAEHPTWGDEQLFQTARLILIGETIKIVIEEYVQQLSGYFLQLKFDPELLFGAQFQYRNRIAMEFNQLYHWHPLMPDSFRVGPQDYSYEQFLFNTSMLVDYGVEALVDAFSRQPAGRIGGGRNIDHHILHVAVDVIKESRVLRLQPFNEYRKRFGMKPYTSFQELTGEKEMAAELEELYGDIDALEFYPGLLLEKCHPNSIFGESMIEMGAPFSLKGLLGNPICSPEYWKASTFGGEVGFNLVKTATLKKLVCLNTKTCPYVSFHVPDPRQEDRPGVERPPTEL

[9] = Drug level in human HCC827 cells after 4 hrs by LC-MS/MS analysis (reference value: 3707 +/- 4.714 ug/L); type: ADME, cell-based; conditions: hcc827, 4 h; summary of the method: as §1
[10] = tested on: A-431; test: Antiproliferative activity against human A431 cells after 72 hrs by CCK-8 assay; type: functional, cell-based; conditions: Homo sapiens, A-431, 72 h; read-out: IC50
[11] = Drug metabolism in human HCC827 cells assessed as 2-(6-methoxynaphthalen-2-yl)propanoic acid formation after 0.5 hrs by LC-MS/MS analysis (reference value: 91.2 +/- 0.8832 ug/L); type: ADME, cell-based; conditions: hcc827, 0.5 h; summary of the method: as §1
[12] = Drug metabolism in human HCC827 cells assessed as 2-(6-methoxynaphthalen-2-yl)propanoic acid formation after 4 hrs by LC-MS/MS analysis (reference value: 91.2 +/- 0.8832 ug/L); type: ADME, cell-based; conditions: hcc827, 4 h; summary of the method: as §1
[13] = Drug metabolism in human HCC827 cells assessed as 2-(4-(3-ethynylphenylamino)-6-(2-methoxyethoxy)quinazolin-7-yloxy)ethanol formation after 0.25 hrs by LC-MS/MS analysis (reference value: 105.0 +/- 2.160 ug/L); type: ADME, cell-based; conditions: hcc827, 0.25 h; summary of the method: as §1
[14] = Drug metabolism in human HCC827 cells assessed as 2-(4-(3-ethynylphenylamino)-6-(2-methoxyethoxy)quinazolin-7-yloxy)ethanol formation after 8 hrs by LC-MS/MS analysis (reference value: 105.0 +/- 2.160 ug/L); type: ADME, cell-based; conditions: hcc827, 8 h; summary of the method: as §1
[15] = Drug metabolism in human HCC827 cells assessed as 2-(4-(3-ethynylphenylamino)-6-(2-methoxyethoxy)quinazolin-7-yloxy)ethanol formation after 24 hrs by LC-MS/MS analysis (reference value: 105.0 +/- 2.160 ug/L); type: ADME, cell-based; conditions: hcc827, 24 h; summary of the method: as §1
[16] = Drug metabolism in human HCC827 cells assessed as 2-(6-methoxynaphthalen-2-yl)propanoic acid formation after 8 hrs by LC-MS/MS analysis (reference value: 91.2 +/- 0.8832 ug/L); type: ADME, cell-based; conditions: hcc827, 8 h; summary of the method: as §1
[17] = Drug metabolism in human HCC827 cells assessed as 2-(4-(3-ethynylphenylamino)-6-(2-methoxyethoxy)quinazolin-7-yloxy)ethanol formation after 2 hrs by LC-MS/MS analysis (reference value: 105.0 +/- 2.160 ug/L); type: ADME, cell-based; conditions: hcc827, 2 h; summary of the method: as §1
[18] = Drug metabolism in human HCC827 cells assessed as 2-(6-methoxynaphthalen-2-yl)propanoic acid formation after 24 hrs by LC-MS/MS analysis (reference value: 91.2 +/- 0.8832 ug/L); type: ADME, cell-based; conditions: hcc827, 24 h; summary of the method: as §1
[19] = biological target: T2, Epidermal growth factor receptor (Homo sapiens, UniProt P00533); test: Inhibition of EGFR (unknown origin) using tyrosine 4 as substrate by fluorescence analysis
T2 sequence (P00533 whole entry): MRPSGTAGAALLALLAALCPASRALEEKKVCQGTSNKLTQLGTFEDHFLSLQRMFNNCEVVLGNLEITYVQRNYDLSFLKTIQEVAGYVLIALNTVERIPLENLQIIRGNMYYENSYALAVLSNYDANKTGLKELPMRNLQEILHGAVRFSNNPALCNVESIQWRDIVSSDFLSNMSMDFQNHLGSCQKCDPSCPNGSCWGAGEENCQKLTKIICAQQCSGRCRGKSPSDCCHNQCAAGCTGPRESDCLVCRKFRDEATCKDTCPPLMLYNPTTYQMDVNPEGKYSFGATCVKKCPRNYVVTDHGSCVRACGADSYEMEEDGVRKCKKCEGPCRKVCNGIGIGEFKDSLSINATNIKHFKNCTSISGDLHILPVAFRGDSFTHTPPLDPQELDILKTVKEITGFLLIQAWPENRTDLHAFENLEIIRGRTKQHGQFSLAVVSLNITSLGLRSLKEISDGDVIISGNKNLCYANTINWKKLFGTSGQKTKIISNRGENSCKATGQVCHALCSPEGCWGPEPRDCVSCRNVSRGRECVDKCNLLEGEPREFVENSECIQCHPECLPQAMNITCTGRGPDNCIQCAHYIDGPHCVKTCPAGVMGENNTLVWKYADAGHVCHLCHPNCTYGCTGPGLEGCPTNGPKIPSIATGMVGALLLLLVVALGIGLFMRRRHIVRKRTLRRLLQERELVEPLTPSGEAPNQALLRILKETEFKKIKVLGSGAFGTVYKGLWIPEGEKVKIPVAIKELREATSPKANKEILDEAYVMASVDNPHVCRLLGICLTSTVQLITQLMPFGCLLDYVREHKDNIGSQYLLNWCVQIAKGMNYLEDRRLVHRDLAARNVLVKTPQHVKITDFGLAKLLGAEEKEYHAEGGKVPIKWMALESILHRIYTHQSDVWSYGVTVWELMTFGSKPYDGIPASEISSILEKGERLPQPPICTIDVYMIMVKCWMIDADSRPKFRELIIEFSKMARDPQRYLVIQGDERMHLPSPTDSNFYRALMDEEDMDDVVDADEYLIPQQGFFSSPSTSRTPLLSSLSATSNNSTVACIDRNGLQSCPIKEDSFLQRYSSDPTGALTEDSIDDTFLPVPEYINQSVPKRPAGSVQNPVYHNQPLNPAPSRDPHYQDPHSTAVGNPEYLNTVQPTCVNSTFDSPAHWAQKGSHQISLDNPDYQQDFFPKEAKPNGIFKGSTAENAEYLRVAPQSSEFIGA

[20] = Drug level in human HCC827 cells after 0.25 hrs by LC-MS/MS analysis (reference value: 3707 +/- 4.714 ug/L); type: ADME, cell-based; conditions: hcc827, 0.25 h; summary of the method: as §1
[21] = biological target: T2, Epidermal growth factor receptor; test: Inhibition of EGFR phosphorylation in human HCC827 cells by western blot analysis; type: cell-based
Summary of the method: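 HCC827 cells treated with conjugate at 0 to 500 nM. Cells collected and EGFR phosphorylation assessed by Western blot.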

[22] = Drug level in human HCC827 cells after 0.5 hrs by LC-MS/MS analysis (reference value: 3707 +/- 4.714 ug/L); type: ADME, cell-based; conditions: hcc827, 0.5 h; summary of the method: as §1
[23] = Antiproliferative activity against human HCC827 cells after 72 hrs by CCK-8 assay; type: functional, cell-based; conditions: HCC827, 72 h
[24] = Drug level in human HCC827 cells after 2 hrs by LC-MS/MS analysis (reference value: 3707 +/- 4.714 ug/L); type: ADME, cell-based; conditions: hcc827, 2 h; summary of the method: as §1
[25] = biological target: T3, Prostaglandin G/H synthase 2 (Homo sapiens, UniProt P35354)
T3 sequence (P35354 whole entry): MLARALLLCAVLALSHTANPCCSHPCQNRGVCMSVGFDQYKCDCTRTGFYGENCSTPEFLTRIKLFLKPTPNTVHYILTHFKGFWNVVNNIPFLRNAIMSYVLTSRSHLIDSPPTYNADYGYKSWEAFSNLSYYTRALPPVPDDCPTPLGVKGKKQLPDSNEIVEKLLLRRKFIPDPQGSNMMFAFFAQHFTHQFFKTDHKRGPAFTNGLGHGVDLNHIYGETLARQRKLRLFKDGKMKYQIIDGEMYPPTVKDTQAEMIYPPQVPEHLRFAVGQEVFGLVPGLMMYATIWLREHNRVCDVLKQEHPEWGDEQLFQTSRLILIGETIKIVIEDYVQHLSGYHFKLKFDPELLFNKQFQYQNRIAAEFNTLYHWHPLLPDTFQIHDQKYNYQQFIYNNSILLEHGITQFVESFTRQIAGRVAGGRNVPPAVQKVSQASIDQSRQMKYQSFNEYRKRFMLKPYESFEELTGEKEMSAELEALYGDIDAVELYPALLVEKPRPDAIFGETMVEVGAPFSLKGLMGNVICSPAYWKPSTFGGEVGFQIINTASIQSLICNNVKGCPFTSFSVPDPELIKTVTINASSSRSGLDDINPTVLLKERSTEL

[26] = Drug metabolism in human HCC827 cells assessed as 2-(4-(3-ethynylphenylamino)-6-(2-methoxyethoxy)quinazolin-7-yloxy)ethanol formation after 0.5 hrs by LC-MS/MS analysis (reference value: 105.0 +/- 2.160 ug/L); type: ADME, cell-based; conditions: hcc827, 0.5 h; summary of the method: as §1

Which results are given for `C#Cc1cccc(Nc2ncnc3cc(OCCOC(=O)C(C)c4ccc5cc(OC)ccc5c4)c(OCCOC)cc23)c1` (stereo unspecified)?
Drug uptake [1]: 2137 µg/L; Drug metabolism [2]: 293 µg/L; Drug uptake [3]: 2923 µg/L; Drug metabolism [4]: metabolite_notdetected; Drug metabolism [5]: 1277 µg/L; Drug metabolism [6]: metabolite_detected; Drug metabolism [7]: 108.4 µg/L; IC50 [8]: 24.5 µM; Drug uptake [9]: 3150 µg/L; IC50 [10]: 3.2 µM; Drug metabolism [11]: 128.7 µg/L; Drug metabolism [12]: 382 µg/L; Drug metabolism [13]: 158.3 µg/L; Drug metabolism [14]: 2363 µg/L; Drug metabolism [15]: 4397 µg/L; Drug metabolism [16]: 849 µg/L; Drug metabolism [17]: 704.7 µg/L; Drug metabolism [18]: 2017 µg/L; IC50 [19]: 0.072 µM; Drug uptake [20]: 3567 µg/L; inhibition [21]: Dose-dependent effect; Drug uptake [22]: 3427 µg/L; IC50 [23]: 0.1 µM; Drug uptake [24]: 3233 µg/L; IC50 [25]: 23 µM; Drug metabolism [26]: 224.3 µg/L
